In the library only some 1.7% were active in any assay of this set; here they are far more common.
Vif inh = inhibitors of HIV Vif; HEK293T cells, Vif self-association by quenched fluorescence, imaging, 24 h; inhibition, % at 7.49 µM; 340,000 tested, 0.35% active; AID 602346; in the data active means inhibition above about 50%, passing the limit was not always enough
SR-BI DiI inh = inhibitors of mouse SR-BI mediated HDL lipid uptake | AID 488896 | ldlA[mSR-BI] CHO cells, DiI-HDL uptake fluorescence, 3 h | 320,000 tested, 0.96% active | Q61009 | inhibition, % at 12.5 µM;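 active means mean replicate inhibition of at least 70% and a set share of replicates each scoring 70 or more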
Target sequence (Q61009 whole entry, looked up): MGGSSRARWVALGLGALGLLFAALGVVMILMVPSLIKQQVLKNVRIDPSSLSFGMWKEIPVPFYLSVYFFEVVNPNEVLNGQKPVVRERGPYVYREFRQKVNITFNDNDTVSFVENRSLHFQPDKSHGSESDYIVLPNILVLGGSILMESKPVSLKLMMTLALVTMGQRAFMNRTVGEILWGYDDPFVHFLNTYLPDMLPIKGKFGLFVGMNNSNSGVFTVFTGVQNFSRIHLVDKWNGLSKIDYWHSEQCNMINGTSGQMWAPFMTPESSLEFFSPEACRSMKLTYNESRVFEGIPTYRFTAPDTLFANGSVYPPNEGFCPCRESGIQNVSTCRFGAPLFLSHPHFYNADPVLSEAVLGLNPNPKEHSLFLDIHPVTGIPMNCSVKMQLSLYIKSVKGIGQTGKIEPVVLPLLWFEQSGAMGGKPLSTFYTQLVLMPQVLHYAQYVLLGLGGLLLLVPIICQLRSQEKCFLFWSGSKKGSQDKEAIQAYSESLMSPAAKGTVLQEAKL
Statin myotox sup = suppressors of simvastatin-induced myotoxicity in C2C12 myotubes; AID 602340; 330,000 tested, 0.78% active; rescue of ATP level, % at 7.49 µM; ATP luminescence, 48 h; scaled: DMSO 0, geranylgeraniol control 100;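 active means mean ATP rescue above about 67%, or every replicate alone reaching that limit, limit read from the data, passing the limit was not always enough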;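 further: myotubes were challenged with 10 µM simvastatin during compound exposure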
SR-BI uptake up = enhances SR-BI lipid uptake from DiI-HDL. CHO ldlA[mSR-BI] cells, DiI-HDL uptake fluorescence, 3 h; 100 = double the neutral-control signal. activation, % at 12.5 µM. 320,000 tested, 0.096% active;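 active means mean replicate activation of at least 60% and every replicate at or above 60%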
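material = CHO ldlA[mSR-BI] cells | medium = Ham's F12 with 0.5% BSA, HEPES 25 mM, pH 7.4 | reagent = fluorescent DiI-HDL, 10 µg/mL final | compound dosing = single-point compound dose | incubation = 3 h, 37 °C | measured by = bottom-read fluorescence, 550/595 nm | measure = HDL uptake via cellular fluorescence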
Large screens that a line does not name were inactive.

COc1ccc(NS(=O)(=O)c2ccc(O)c(NC(=O)c3cc4c(C)nn(-c5ccc(F)cc5)c4s3)c2)cc1	SR-BI DiI inh 77 (no result: Vif inh)
COc1ccccc1NC(=O)c1ccc(NC(=O)c2cc3c(s2)CCC3)cc1	SR-BI DiI inh 73 (no result: Statin myotox sup)
COc1ccc(-c2cc3c(=O)n(CC(=O)NCc4ccc(C)cc4)ncn3n2)cc1	none
CSCCOC(=O)c1[nH]c2c(c1C)C(=O)CC(c1ccco1)C2 (configuration not stated)	none
OCCNc1cc(-n2nc(-c3ccccc3)cc2-c2ccccc2)ncn1	Statin myotox sup 114
O=C(C[C@H]1CC[C@H](NC(=O)CN2CCOCC2)[C@H](CO)O1)NCCc1ccncc1	none (no result: Vif inh, SR-BI DiI inh, SR-BI uptake up)
CO[C@@H]1CN(C)C(=O)c2cc(NC(=O)NC3CCCCC3)ccc2OC[C@@H](C)N(C(C)=O)C[C@@H]1C	none (no result: Vif inh, SR-BI DiI inh, SR-BI uptake up)
COc1ccccc1OCCn1cc(/C=N/NC(=O)c2ccncc2)c2ccccc21	none
COc1cc(C(=O)Oc2cccc(C)c2)cc(OC)c1OC	Statin myotox sup 117
S=C(NCc1ccc(Cl)cc1)Nc1ccccc1	Statin myotox sup 128.7
C[C@@H]1CN([C@H](C)CO)C(=O)Cc2cc(NC(=O)Cc3cn(C)c4ccccc34)ccc2O[C@H]1CN(C)S(=O)(=O)c1cccs1	none (no result: Vif inh, SR-BI DiI inh, SR-BI uptake up)
O=[N+]([O-])c1ccc(N/N=C/c2ccc(O)c(O)c2O)c(S(=O)(=O)N2CCOCC2)c1	SR-BI DiI inh 108.1 (no result: Statin myotox sup)
Cc1ccc(-c2nnn(CC(=O)N(c3ccc(F)cc3)C(C(=O)NC(C)(C)C)c3ccco3)n2)o1 (configuration not stated)	Statin myotox sup 83
COc1cccc(/C=N/NC(=O)c2[nH]c(C)c(C(=O)N/N=C/c3cccc(OC)c3O)c2C)c1O	SR-BI DiI inh 125 (no result: Statin myotox sup)
C[C@H]1CN([C@@H](C)CO)C(=O)Cc2cc(NS(=O)(=O)c3ccc(Cl)cc3)ccc2O[C@H]1CN(C)C(=O)Nc1ccc(C(F)(F)F)cc1	none (no result: Vif inh, SR-BI DiI inh, SR-BI uptake up)
CCOc1ccc(NC(=O)CN(C)C(=O)C2CC(=O)N(c3ccc4c(c3)OCCO4)C2)cc1OCC (configuration not stated)	none
COC(=O)c1ccc2c(c1)C(C)(C)C(/C=C/c1ccc(OC)c(OC)c1OC)=[N+]2C	SR-BI DiI inh 105
CC(=O)Nc1ccc(NC(=O)c2cc(C3CC3)nc3c2cnn3C(C)C)cc1	SR-BI DiI inh inconclusive
CCC(=O)c1ccc(OCC(=O)O)cc1	Statin myotox sup 107
CCCCSC1=C(C#N)C(c2ccccc2C)CC(=O)N1 (configuration not stated)	none
CCOC(=O)/C(=C\C=C1/Sc2cc(OCC)c(OCC)cc2N1CC)C(C)=O	SR-BI DiI inh 78 (no result: Statin myotox sup)
O=c1oc2cc(OCc3ccc(F)cc3F)ccc2cc1-c1ccccn1	Statin myotox sup 130
CC(=O)c1ccc(N2CCN(C(=O)c3ccc(S(=O)(=O)NCc4ccco4)cc3)CC2)cc1	none
C[C@@H]1CN([C@H](C)CO)C(=O)Cc2cc(NS(=O)(=O)c3cn(C)cn3)ccc2O[C@@H]1CN(C)Cc1ccc(-c2ccccc2)cc1	Statin myotox sup 82 (no result: Vif inh, SR-BI DiI inh, SR-BI uptake up)
S=C(S)N1CCCC1	Vif inh 75
COc1ccc(OC)c(C2C3CN(C(C)C)CC=C3C(C#N)=C(N)C2(C#N)C#N)c1 (configuration not stated)	Vif inh 95
O=C(Nc1ccc(N2CCOCC2)cc1)c1cccc(S(=O)(=O)N2CCCC2)c1	none (no result: Statin myotox sup)
O=C(CN1CCOCC1)N[C@H]1CC[C@@H](CCNC(=O)C2CCC2)O[C@H]1CO	none (no result: Vif inh, SR-BI DiI inh, SR-BI uptake up)
COc1ccc(NC(=O)c2cc(OC)c(OC)c(OC)c2)cc1S(=O)(=O)N1CCCCC1	none
CC(CCc1ccccc1)NC(=O)CN1CCN(Cc2ccc(Cl)cc2)C1=O (configuration not stated)	Statin myotox sup 67.0
COc1ccc2c(c1)C1NC(=S)N[C@@](C)(O2)C1C(=O)Nc1ccccc1 (some centres not stated)	none (no result: Statin myotox sup)
CCCNC(=O)Nc1ccc2c(c1)C(=O)N(C)[C@@H]1CC[C@H](CC(=O)NCCCN(C)C)O[C@@H]1CO2	none (no result: Vif inh, SR-BI DiI inh, SR-BI uptake up)
COc1ccc(-c2cc(-c3cc(F)ccc3O)[nH]n2)cc1OC	SR-BI DiI inh 72
COc1ccc(C(=O)Nc2ccc3c(c2)C(=O)N(C)C[C@@H](OC)[C@@H](C)CN(C(C)=O)[C@H](C)CO3)cc1	none (no result: Vif inh, SR-BI DiI inh, SR-BI uptake up)
CCOC(=O)Nc1ccc(NCc2ccc(F)cc2)nc1N	Vif inh active
O=C(/C=C1\NC2(CCCC2)Cc2ccccc21)C(=O)N/N=C/c1ccccc1O	SR-BI DiI inh 114 (no result: Statin myotox sup)
C[C@H]1CN([C@@H](C)CO)S(=O)(=O)c2ccc(C#CC3CC3)cc2O[C@H]1CN(C)C(=O)Nc1cc(F)ccc1F	Statin myotox sup 90.4 (no result: Vif inh, SR-BI DiI inh, SR-BI uptake up)
O=C(Cc1ccccc1)N/N=C/C=C/c1ccccc1[N+](=O)[O-]	none (no result: SR-BI DiI inh, Statin myotox sup, SR-BI uptake up)
Cc1cccc(COc2ccccc2C(=O)OCC(=O)N(C)c2c(N)n(Cc3ccccc3)c(=O)[nH]c2=O)c1	SR-BI DiI inh 87
O=C(CSc1nnc2ccccn12)NNC(=O)c1cccc(Cl)c1	Statin myotox sup 113.4
Cc1ccc(S(=O)(=O)N(C)c2ccc(C(=O)O)cc2)cc1	Statin myotox sup 124.7
CC(C)Oc1ccc(C(=O)NCc2ccco2)cc1	Statin myotox sup 127
Cc1ccc(C)c(OCC(=O)NNC(=O)c2ccc(NC(=O)C3CC3)cc2)c1	SR-BI DiI inh 74 (no result: Statin myotox sup)
COc1cccc(NC(=O)c2cccc(OC)c2OC)c1	Statin myotox sup 116
O=C1C[C@@H]2c3c(cccc3CN1Cc1ccc(Cl)cc1)C[C@@H](O)[C@H]2O	Statin myotox sup 119
COc1ccc(-c2cc(-c3ccc(OC)cc3)c(C#N)c(SC)n2)cc1	SR-BI DiI inh 80 (no result: Statin myotox sup)
N#Cc1nc(-c2ccc(OCc3ccccc3)cc2)oc1N1CCOCC1	SR-BI DiI inh 71.0
C[C@@H]1CN([C@H](C)CO)S(=O)(=O)c2ccc(C#CC3CC3)cc2O[C@@H]1CN(C)Cc1ccc(F)cc1	none (no result: Vif inh, SR-BI DiI inh, SR-BI uptake up)
C[C@H]1CN([C@@H](C)CO)C(=O)c2c(c3ccccc3n2C)-c2ccccc2CO[C@H]1CN(C)Cc1ccc(C(=O)O)cc1	none (no result: Vif inh, SR-BI DiI inh, SR-BI uptake up)
Nc1ccc(Oc2ccc3nc(-c4ccccc4)c(-c4ccc([N+](=O)[O-])cc4)nc3c2)cc1	SR-BI DiI inh 76.4
C[C@@H]1CN([C@@H](C)CO)S(=O)(=O)c2ccc(C3=CCCCC3)cc2O[C@@H]1CN(C)C(=O)c1ccncc1	none (no result: Vif inh, SR-BI DiI inh, SR-BI uptake up)
C[C@@H]1CN([C@H](C)CO)C(=O)c2cccc(NC(=O)C3CCCCC3)c2O[C@@H]1CN(C)S(=O)(=O)c1ccc(F)cc1	none (no result: Vif inh, SR-BI DiI inh, SR-BI uptake up)
Cc1cccc(NC(=S)NNC(=O)Cc2ccccc2)c1	SR-BI uptake up 211 (no result: Statin myotox sup)
CCOC(=O)C(=Cc1ccc(-c2ccsc2C(=O)OC)o1)C(=O)OCC	SR-BI DiI inh 75.8
CCOC(=O)c1ccccc1OCc1cc(/C=N/n2cnnc2)ccc1OC	Vif inh 94.0
CCC(C)C(=O)N1c2ccccc2C(=C2SC(C(=O)OC)=C(C(=O)OC)S2)C(=S)C1(C)C (configuration not stated)	SR-BI DiI inh 89 (no result: Statin myotox sup)
Nc1nonc1-c1nc2ccccc2n1CC(=O)NC1CCCC1	Vif inh 50.2
O=C(N[C@H]1CC[C@H](CCNS(=O)(=O)c2ccccc2)O[C@H]1CO)c1cnccn1	none (no result: Vif inh, SR-BI DiI inh, SR-BI uptake up)

From PubChem
